One compound from article PMC5014453 (Molecular Therapy. Nucleic Acids, 2016) can be followed below.

Molecules are shown by their SMILES.

Test [1] relates to HBV (pUC18-HBV1.3 hydrodynamic injection). Description: Anti-HBV assay in an acute hepatitis B mouse model. The note with it: acute hepatitis B mice, real-time PCR, n = 5; Tat-PNA-DR 5.05 mg/kg, 3TC 0.5 mg/kg. Type of test: in vivo, BALB/c mice. (Quantitative PCR measures a nucleic acid by following its amplification.)
For test [2], the system named is HBV DNA and RNA in HepG2.2.15 cells. The test is described as follows: Southern and northern blot of intracellular HBV DNA and RNA in HepG2.2.15 cells. Type of test: cell-based, Hepatitis B virus. The following applies: southern blot, 48 hours, 3TC 20 μmol/l. In outline:
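HepG2.2.15 cells grown in DMEM with 10% FBS, penicillin and streptomycin at 37 °C, 5% CO2, then exposed to test compound; 3TC control at 20 μmol/l. Total RNA TRIzol-extracted, run on 1.5% formaldehyde agarose gel, HBV RNAs probed with the DIG probe also used for Southern blot; GAPDH DIG probe as internal control.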

Test [3] has as its system HBV proteins in HepG2.2.15 cells. Description: Western blot of intracellular HBV proteins in HepG2.2.15 cells. The class given is cell-based, Hepatitis B virus. The following applies: HepG2.2.15 cell lysates, 3TC 20 μmol/l. In general terms: In western blotting, separated proteins are transferred to a membrane and probed.

As to `Nc1ccn([C@@H]2CS[C@H](CO)O2)c(=O)n1` [3TC, lamivudine], the “average HBV DNA concentration in serum” value in test [1] is given as 1.2 × 10^4 copies/ml. For the same compound, in test [2], the “intracellular HBV DNA” value was “clearly inhibited the synthesis of HBV DNA”. In test [3], the “intracellular HBV protein levels (HBsAg, HBV core protein, x protein, RT)” value was “did not affect the expression of any HBV viral proteins”.
